Measurements published in ChEMBL document CHEMBL1141142, “Application of fluorescence microscopy for investigation of cellular distribution of dinuclear platinum anticancer drugs” (J Med Chem, 2005).

How the values were obtained:
Type in all cases: functional
Homo sapiens = species on record: Homo sapiens; test: Relative ratio of IC50 values in both cell lines (U2-OS/Pt)/U2-OS)
Method in brief: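 Ratio of IC50 in U2-OS/Pt over U2-OS, both from the 72 h MTT growth-inhibition assay (quadruplicate wells, five dilutions, OD 590 nm, IC50 derived graphically).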

[1] = Inhibitory concentration required for in vitro cytotoxic activity against human U2-OS osteosarcoma cell line
Method in brief: (§1)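 MTT growth inhibition; U2-OS or cisplatin-resistant U2-OS/Pt monolayers in DMEM with 10% fetal calf serum, penicillin/streptomycin; (3-5) × 10³ cells/well, attached overnight; five dilutions (from 1 mg/mL stocks in water or dimethylformamide) added in quadruplicate; 72 h exposure; MTT ~120 min, DMSO dissolution, OD 590 nm; IC50 versus control read graphically.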

[2] = Inhibitory concentration required for in vitro cytotoxic activity against human U2-OS osteosarcoma cell line (cisplatin Resistant); method in brief: as §1

Row | Sequence | RF (Homo sapiens) | IC50 [1] [µM] | IC50 [2] [µM]
1 | CISPLATIN [listing 1 of 2 here] | 2.5 | – | –
2 | CISPLATIN [listing 2 of 2 here] | – | 2.9 | 7.3
